Reference: PubChem BioAssay AID504543 (Southern Research Specialized Biocontainment Screening …, 2011)
Activity calls are given as the source filed them.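 The calls were made as follows: active = phage lysis blocked by at least 50% at any tested concentration; inactive = the rest.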

Key:
[1] = inhibitors of K1F phage lysis of E. coli UTI89, dose response, capsule biogenesis inhibitor project, strain UTI89, C7 control, set 2 (AID 504543); settings: E. coli UTI89 K1F phage lysis inhibition, OD600 3 h; at 300 µM (top of the series)
Outline: (§1)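 Assay system: Escherichia coli UTI89 (K1 capsule) plus phage-resistant kpsM mutant | Medium: LB broth, overnight cultures diluted 1:100 | Reagent: K1F phage | Incubation: 1.25 h compound pre-incubation at 37 °C, 3 h phage exposure | Technique: OD600 absorbance | Controls: kpsM mutant, 1% DMSO wells | Replicates: Quadruplicate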

[2] = system: E. coli UTI89 K1F phage lysis inhibition, OD600 3 h; test: as above; settings: for CC50: measured here: cytotoxicity
Outline: as §1

IC50 [2]	Structure (SMILES)	inhibition of phage lysis [1]	CC50 [2]
–	CCN(CC)c1ccc2c(-c3ccc(S(=O)(=O)O)cc3S(=O)(=O)O)c3ccc(=[N+](CC)CC)cc-3oc2c1	-8.77% (inactive)	< 2.35 µM
–	O=C(Nc1cccc(C2=NCCN2)c1)Nc1cccc(C2=NCCN2)c1	14.2% (inactive)	69.1 µM
201 µM	O=C1c2c(O)ccc(O)c2C(=O)c2c(NCCNCCO)ccc(NCCNCCO)c21	–	> 300 µM
–	Cc1cccc(-c2cc(C(=O)O)c3ccccc3n2)c1	-1.53% (inactive)	138 µM
–	NC(N)=N/N=C/c1ccc(OCc2ccccc2)cc1	-28.3% (inactive)	9.38 µM
135 µM	N=C(N)SCCc1cccc(CCSC(=N)N)c1	–	181 µM
–	COc1ccc(-c2cc(C(=O)O)c3ccccc3n2)cc1	1.1% (inactive)	112 µM
–	COc1cc(/C=N/N=C(N)N)ccc1OCc1ccccc1Cl	-29.8% (inactive)	11.4 µM
